Measured values taken from ChEMBL document CHEMBL4428077, “Synthesis and Biological Evaluation of N-((1-(4-(Sulfonyl)piperazin-1-yl)cycloalkyl)methyl)benzamide Inhibitors of Glycine Transporter-1” (J Med Chem, 2016).
Activity calls are given as the source filed them. No cut-off for these calls is given here.

Legend:
[1] = molecular target: T1, Sodium- and chloride-dependent glycine transporter 1 (Homo sapiens, UniProt P48067); experiment: Inhibition of glycine transporter-1B in human JAR cells assessed as reduction in [14C]glycine uptake preincubated for 10 mins followed by [14C]glycine addition measured after 3 hrs by scintillation proximity assay; assay type: cell-based
T1 sequence (P48067 whole entry): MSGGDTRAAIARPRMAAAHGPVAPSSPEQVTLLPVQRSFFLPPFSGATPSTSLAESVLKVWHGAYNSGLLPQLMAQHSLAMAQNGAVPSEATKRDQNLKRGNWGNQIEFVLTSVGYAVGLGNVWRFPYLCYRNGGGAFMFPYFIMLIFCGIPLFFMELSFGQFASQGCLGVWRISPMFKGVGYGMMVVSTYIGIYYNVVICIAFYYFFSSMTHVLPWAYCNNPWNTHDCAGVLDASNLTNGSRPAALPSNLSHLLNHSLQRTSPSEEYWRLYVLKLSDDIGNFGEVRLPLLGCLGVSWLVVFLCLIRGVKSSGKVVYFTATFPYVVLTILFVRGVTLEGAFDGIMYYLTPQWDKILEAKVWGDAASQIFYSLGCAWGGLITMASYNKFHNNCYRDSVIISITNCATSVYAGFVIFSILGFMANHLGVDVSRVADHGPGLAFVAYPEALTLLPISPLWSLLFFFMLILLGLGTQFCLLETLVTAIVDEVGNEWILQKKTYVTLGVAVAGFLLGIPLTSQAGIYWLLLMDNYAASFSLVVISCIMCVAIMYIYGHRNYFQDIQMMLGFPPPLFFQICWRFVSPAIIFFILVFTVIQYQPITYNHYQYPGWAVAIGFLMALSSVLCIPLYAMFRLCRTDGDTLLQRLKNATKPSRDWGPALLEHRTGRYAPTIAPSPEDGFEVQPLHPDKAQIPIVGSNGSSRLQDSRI
Summary of the method: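 Whole-cell SPA in JAR cells, which endogenously express hGlyT-1b. Cells (50,000 per well) were attached overnight in RPMI/10% FBS at 37 °C, 5% CO₂. [¹⁴C]glycine was then added and incubated 3 h at 37 °C. The assay window was set with unlabeled glycine. A reference standard ran on each plate. IC₅₀ values are means of n ≥ 2.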

[2] = Metabolic stability in human liver microsomes assessed as parent compound remaining at 3 uM incubated for 15 mins by LC-MS analysis; assay type: ADME, Microsome
Summary of the method: (§1)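 Liver microsomes incubated with compound at 3 μM for 15 min. Parent compound remaining was quantified by LC-MS.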

[3] = Metabolic stability in rat liver microsomes assessed as parent compound remaining at 3 uM incubated for 15 mins by LC-MS analysis; assay type: ADME, Microsome; conditions: liver microsomes, read-out: Stability; summary of the method: as §1
[4] = Thermodynamic solubility in pH 7.4 PBS by shake flask method; assay type: physicochemical; conditions: read-out: Therm_solubility
Summary of the method: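 Thermodynamic shake-flask solubility in PBS, pH 7.4.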

Rattus norvegicus [5] = experiment: In vivo inhibition of glycine transporter-1 in Sprague-Dawley rat assessed as CSF glycine level at 0.3 mg/kg, po measured 2 hrs post dose by LC-MS/MS analysis relative to control; assay type: functional; set-up: scale not given: the % may be the effect or the level left
Summary of the method: (§2)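 Drug-naive adult male Sprague-Dawley rats, n = 4-5 per group, given a single oral dose of 0.4, 1.5, 4.7 or 15.7 μmol/kg. Vehicle was 5% Solutol + 10% Captisol in 25 mM PBS, pH 2. At 2 h, rats were killed by CO₂. CSF (50-100 μL) was taken from the cisterna magna, and brain and plasma were also collected. Glycine was measured by LC-MS/MS against a deuterated-glycine internal standard. Results given as % vehicle control (vehicle 30 min post-dose), mean ± SEM. Two-way ANOVA with Tukey test.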

Rattus norvegicus [6] = experiment: In vivo inhibition of glycine transporter-1 in Sprague-Dawley rat assessed as CSF glycine level at 1 mg/kg, po measured 2 hrs post dose by LC-MS/MS analysis relative to control; assay type: functional; set-up: scale not given: the % may be the effect or the level left; summary of the method: as §2
Rattus norvegicus [7] = experiment: In vivo inhibition of glycine transporter-1 in Sprague-Dawley rat assessed as CSF glycine level at 3 mg/kg, po measured 2 hrs post dose by LC-MS/MS analysis relative to control; assay type: functional; set-up: scale not given: the % may be the effect or the level left; summary of the method: as §2
Rattus norvegicus [8] = experiment: In vivo inhibition of glycine transporter-1 in Sprague-Dawley rat assessed as CSF glycine level at 10 mg/kg, po measured 2 hrs post dose by LC-MS/MS analysis relative to control; assay type: functional; set-up: scale not given: the % may be the effect or the level left; summary of the method: as §2
[9] = Drug level in Sprague-Dawley rat CSF at 0.3 mg/kg, po measured 2 hrs post dose by LC-MS/MS analysis; assay type: ADME, organism-based, Cerebrospinal fluid; conditions: read-out: Drug uptake
Summary of the method: (§3)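 Drug-naive Sprague−Dawley rats (n = 4−5/group) were dosed orally once in 5% Solutol plus 20% Captisol in 25 mM PBS, pH 2, and euthanized 2 h later by CO₂. CSF was drawn from the cisterna magna. Drug was measured in CSF, brain and plasma; data as mean ± SEM.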

[10] = Drug level in Sprague-Dawley rat CSF at 1 mg/kg, po measured 2 hrs post dose by LC-MS/MS analysis; assay type: ADME, organism-based, Cerebrospinal fluid; conditions: read-out: Drug uptake; summary of the method: as §3
[11] = Drug level in Sprague-Dawley rat CSF at 3 mg/kg, po measured 2 hrs post dose by LC-MS/MS analysis; assay type: ADME, organism-based, Cerebrospinal fluid; conditions: read-out: Drug uptake; summary of the method: as §3
[12] = Drug level in Sprague-Dawley rat CSF at 10 mg/kg, po measured 2 hrs post dose by LC-MS/MS analysis; assay type: ADME, organism-based, Cerebrospinal fluid; conditions: read-out: Drug uptake; summary of the method: as §3
[13] = Drug level in Sprague-Dawley rat brain at 0.3 mg/kg, po measured 2 hrs post dose by LC-MS/MS analysis; assay type: ADME, organism-based; conditions: read-out: Drug uptake; summary of the method: as §3
[14] = Drug level in Sprague-Dawley rat brain at 1 mg/kg, po measured 2 hrs post dose by LC-MS/MS analysis; assay type: ADME, organism-based; conditions: read-out: Drug uptake; summary of the method: as §3
[15] = Drug level in Sprague-Dawley rat brain at 3 mg/kg, po measured 2 hrs post dose by LC-MS/MS analysis; assay type: ADME, organism-based; conditions: read-out: Drug uptake; summary of the method: as §3
[16] = Drug level in Sprague-Dawley rat brain at 10 mg/kg, po measured 2 hrs post dose by LC-MS/MS analysis; assay type: ADME, organism-based; conditions: read-out: Drug uptake; summary of the method: as §3
[17] = Drug level in Sprague-Dawley rat plasma at 0.3 mg/kg, po measured 2 hrs post dose by LC-MS/MS analysis; assay type: ADME, organism-based; summary of the method: as §3
[18] = Drug level in Sprague-Dawley rat plasma at 1 mg/kg, po measured 2 hrs post dose by LC-MS/MS analysis; assay type: ADME, organism-based; summary of the method: as §3
[19] = Drug level in Sprague-Dawley rat plasma at 3 mg/kg, po measured 2 hrs post dose by LC-MS/MS analysis; assay type: ADME, organism-based; summary of the method: as §3
[20] = Drug level in Sprague-Dawley rat plasma at 10 mg/kg, po measured 2 hrs post dose by LC-MS/MS analysis; assay type: ADME, organism-based; summary of the method: as §3
Rattus norvegicus [21] = experiment: In vivo inhibition of glycine transporter-1 in Sprague-Dawley rat assessed as increase in CSF glycine level at 1 to 10 mg/kg, po qd for 5 days measured 48 hrs post last dose by LC-MS/MS analysis; assay type: functional, organism-based
Summary of the method: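 Drug-naive Sprague-Dawley rats, n = 5 per group, dosed orally once daily for 5 days with vehicle or 1.6, 4.8 or 16.1 μmol/kg. Vehicle was 5% Solutol / 20% Captisol in 25 mM PBS, pH 2. Killed 2 h or 48 h after the last dose. CSF glycine was expressed as % of vehicle control (vehicle 2 h post last dose), mean ± SEM. Two-way ANOVA with Tukey test.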

[22] = Drug level in cynomolgus monkey plasma at 3 mg/kg, po measured at 24 hrs post dose by LC-MS/MS analysis; assay type: ADME, organism-based, Macaca fascicularis

Row | Structure (SMILES) | IC50 [1] [nM] | remaining at 0.25 h, 3 µM [3] [%] | solubility thermodynamic [4] [µM] | Activity (Rattus norvegicus [5]) [%] | Activity (Rattus norvegicus [6]) [%] | Activity (Rattus norvegicus [7]) [%] | Activity (Rattus norvegicus [8]) [%] | concentration at 2 h [9] | concentration at 2 h [10] [nM] | concentration at 2 h [11] [nM] | concentration at 2 h [12] [nM] | concentration at 2 h [13] [nM] | concentration at 2 h [14] [nM] | concentration at 2 h [15] [nM] | concentration at 2 h [16] [nM] | concentration at 2 h [17] [nM] | concentration at 2 h [18] [nM] | concentration at 2 h [19] [nM] | concentration at 2 h [20] [nM] | other results
1 | Cl.Cn1cc(S(=O)(=O)N2CCN(C3(CNC(=O)c4ccc(C(F)(F)F)cc4Cl)CCC(F)(F)CC3)CC2)nn1 | 0.671 | 85 | 9.9 | 106.6 | 166 | 251.8 | 306.4 | 2.7 nM | 3.7 | 4 | 7.5 | 7.5 | 13.1 | 39.2 | 64.9 | 18 | 76.9 | 204 | 432 | remaining at 0.25 h, 3 µM ([2]; liver microsomes, read-out: Stability): 60%; inhibition (Rattus norvegicus [21]): inactive
2 | CC(NC(=O)c1ccc(C(F)(F)F)cc1Cl)C1(N2CCN(S(=O)(=O)c3cn(C)nn3)CC2)CCC(F)(F)CC1.Cl (single isomer, unassigned; (+)) | 1.06 | 76 | 22.2 | 100.4 | 119.3 | 160.5 | 326.4 | < 1 ng/mL | 0.1 | 0.5 | 1.7 | 3.2 | 3.6 | 12.5 | 32.2 | 3.2 | 11.4 | 52.2 | 318 | Stability ([2]; microsomes, 0.25 h, 3 µM): 74%; concentration at 24 h [22]: < 1 ng/mL
